Only some compounds are listed: those with a hit (about 2.6% of all), similar ones and a draw of the others.
miR122 inh = inhibitors of miR-122 in Huh7 cells; Huh7 miR-122 Renilla luciferase sensor, 48 h; neutral wells = 0, positive control = 100; activation (reporter increase), % at 12.5 µM; hit rate 0.3% among 340,000; AID 602342;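 active means mean replicate activation score at least 90 and every replicate individually at or above 90; inconclusive means only one of the two criteria met; inactive means neither criterion met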;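 further: higher luciferase means less miR-122 activity so hits act as miR-122 inhibitors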
S100A4 inh HTS = S100A4-myosin IIA interaction inhibition; hit rate 0.14% among 360,000; inhibition, % at 10.7 µM; P26447; AID 652163; S100A4/TAMRA-MyoIIA peptide fluorescence polarization;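 active means mean inhibition of at least 70% across replicates, with every replicate also reaching that level; inconclusive means mean inhibition reaches 70% but some replicates fall short; inactive means mean inhibition below 70%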
Target sequence (P26447 whole entry, looked up): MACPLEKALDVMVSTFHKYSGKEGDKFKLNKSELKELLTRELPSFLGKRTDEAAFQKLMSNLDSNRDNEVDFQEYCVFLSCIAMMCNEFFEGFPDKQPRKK
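incubation = readout 5 min after mixing, signal stable up to 60 min | system = S100A4 monomer protein | buffer or medium = HEPES pH 7.2 with CaCl2, KCl, NaCl, DTT, Triton | benchmarks = neutral control DMSO, positive control TFP | also added = fluorescent myosin IIA peptide, 5 nM | compound dosing = one concentration per compound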
FN deposition inh = fibronectin deposition inhibition; hit rate 0.086% among 350,000; inhibition, % at 12.6 µM; AID 743247; AH1F fibroblasts, Alexa488-fibronectin deposition fluorescence, overnight;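 active means mean inhibition across replicates of 30% or more, regardless of how many single replicates reach that level; inconclusive means mean under 30% yet at least half of replicates reach 30%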;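 further: positive control wells lacked labelled fibronectin entirely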
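Assay system: AH1F fibroblast monolayer, labelled fibronectin deposition. Amount: 10000 cells per well. Also added: labelled fibronectin 24 nM. Compound: single-point pinned compound. Incubation: cell attachment 1 h, compound and FN exposure overnight. Detection: fluorescence after three HBSS washes, excitation 485 nm, emission 525 nm. Read-out: inhibition of fibronectin deposition signal.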
rRNA inh HTS = inhibits bacterial ribosomal RNA function over humanized ribosomes; E. coli WT GFP vs humanized-ribosome RFP mutants, fluorescence, 24 h; hits give low values; DMSO median 0, no signal -100; GFP signal change (wild-type ribosome), % (test concentration not listed); hit rate 1.6% among 350,000; AID 720706;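 active means significant combined selectivity score with lowered wild-type GFP, culture density cut under 30%, mutant RFP and density less affected; inactive means any of these conditions unmet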
HIV Env fusion = inhibitors of HIV Env-mediated cell fusion | HeLa-JRFL Env/CEM21 cell fusion, luciferase | inhibition, % at 12.3 µM | hit rate 1.1% among 360,000;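 active means mean replicate inhibition score of at least 50 and every replicate individually at or above 50; inconclusive means only one of the two criteria met; inactive means mean below 50 and not all replicates reaching 50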;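 further: 0% = plate neutral controls and 100% = maraviroc near 300 nM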
Vif imaging = inhibitors of HIV Vif. HEK293T cells, Vif self-association by quenched fluorescence, imaging, 24 h. inhibition, % at 7.49 µM. hit rate 0.35% among 340,000; in the data active means inhibition above about 50%, passing the limit was not always enough; inconclusive means no clear call, values can overlap the other calls; inactive means below about 31%
Numbers without * were called inactive; [ ] = dose if it differs, or a comment.

C[C@@H]1CN([C@@H](C)CO)C(=O)c2cc(NC(=O)Nc3ccc4c(c3)OCO4)ccc2O[C@@H]1CN(C)S(=O)(=O)c1ccc(Cl)cc1 was read as miR122 inh 36[16.7 µM], S100A4 inh HTS -7, FN deposition inh 1, rRNA inh HTS 2 and HIV Env fusion -33[16.7 µM].
`N=c1c2ccccc2nnn1-c1ccccc1[N+](=O)[O-]` gave miR122 inh 161*, S100A4 inh HTS -1, FN deposition inh -8, rRNA inh HTS -4, HIV Env fusion -33 and Vif imaging 5.
Screening CC(NC(=O)CSc1ccc(S(=O)(=O)N2CCOCC2)cn1)c1ccc(Cl)cc1Cl (stereo unspecified) returned miR122 inh -4, S100A4 inh HTS -11, FN deposition inh 30*, rRNA inh HTS 4 and Vif imaging 4.
`C[C@H]1CN([C@@H](C)CO)C(=O)Cc2cc(NC(=O)Nc3ccc(C(F)(F)F)cc3)ccc2O[C@H]1CN(C)S(=O)(=O)c1ccc(F)cc1` gave miR122 inh inconclusive, rRNA inh HTS 3 and HIV Env fusion -4[16.7 µM].
For COc1ccc(/C(N)=N/OC(=O)Cc2ccc(OC)c(OC)c2)cc1 the results were miR122 inh 3, S100A4 inh HTS 11, rRNA inh HTS -26* and Vif imaging -15.
Screening COC(=O)c1ccc(CSc2cc(C)c3ccccc3n2)o1 returned S100A4 inh HTS 5, FN deposition inh 15, rRNA inh HTS -22*, HIV Env fusion 12 and Vif imaging -3.
For C[C@@H]1CCCCO[C@@H](CN(C)CC2CC2)[C@@H](C)CN([C@H](C)CO)C(=O)c2cc(NS(=O)(=O)c3cccs3)ccc2O1 the results were miR122 inh 4[16.7 µM], rRNA inh HTS 3 and HIV Env fusion -7[16.7 µM].
For CCC/C(=C1/c2ccccc2C(=O)N1c1ccccc1)c1ccc(C=O)o1 the results were S100A4 inh HTS -9, FN deposition inh 5, rRNA inh HTS -24* and HIV Env fusion -55.
Screening C[C@H]1CN([C@@H](C)CO)C(=O)c2cc(NS(=O)(=O)c3ccc(F)cc3)ccc2O[C@@H]1CN(C)C(=O)NC1CCCCC1 returned miR122 inh -9[16.7 µM], S100A4 inh HTS 1, rRNA inh HTS -1 and HIV Env fusion -13[16.7 µM].
For CCOC(=O)Nc1ccc(NCc2ccc(F)cc2)nc1N the results were miR122 inh -6, S100A4 inh HTS -7, FN deposition inh -14, HIV Env fusion -32 and Vif imaging active.
O=C(/C=C/c1ccccc1[N+](=O)[O-])OCC(=O)c1ccccc1 was read as S100A4 inh HTS -5, FN deposition inh 10, rRNA inh HTS -22*, HIV Env fusion -13 and Vif imaging 3.
Screening O=C1NC[C@H](CCCCN2C[C@H](Cc3ccccc3)N(CCc3ccc(O)cc3)C(=O)C2=O)N(CCc2ccccc2)C1=O returned S100A4 inh HTS 0, FN deposition inh 2, rRNA inh HTS -18* and HIV Env fusion -12.
Screening O=C(C[C@H]1CC[C@H](NC(=O)c2cccc(F)c2)[C@@H](CO)O1)NCc1ccc(Oc2ccccc2)cc1 returned S100A4 inh HTS 8, rRNA inh HTS 3 and HIV Env fusion 14[16.7 µM].
For Cc1cccc(OCc2nc(C#N)c(N3CC(C)CC(C)C3)o2)c1 (stereo unspecified) the results were S100A4 inh HTS -3, FN deposition inh -30, rRNA inh HTS -9, HIV Env fusion -1 and Vif imaging 4.
`C=C1CCN([C@H](C(=O)O)C(C)C)S(=O)(=O)c2ccccc21` gave miR122 inh 1, S100A4 inh HTS 4, FN deposition inh 4, rRNA inh HTS 8, HIV Env fusion -12 and Vif imaging 0.
For Cc1cccc(CN2C(=O)c3ccccc3Sc3ccc(C(=O)O)cc32)c1 the results were miR122 inh -9, S100A4 inh HTS 4, FN deposition inh 3, rRNA inh HTS -21*, HIV Env fusion 5 and Vif imaging -4.
Cc1ccc(NC(=O)CSc2nnc(C3CC3)n2CC2CCCO2)c(C)c1 (stereo unspecified) was read as miR122 inh -2, S100A4 inh HTS 0, FN deposition inh 8, rRNA inh HTS 11, HIV Env fusion -5 and Vif imaging 6.
Cc1c(CCC(=O)NCCC(=O)O)c(=O)oc2cc3occ(-c4ccccc4)c3cc12 was read as miR122 inh -5, S100A4 inh HTS -3, FN deposition inh 3, rRNA inh HTS -20 and HIV Env fusion -9.
Screening NS(=O)(=O)c1ccc(Nc2nc(-c3cccc([N+](=O)[O-])c3)cs2)cc1 returned miR122 inh -5, S100A4 inh HTS -8, FN deposition inh 5, rRNA inh HTS -27*, HIV Env fusion 8 and Vif imaging -13.
`Cc1ccc(S(=O)(=O)Nc2ccc3c(c2)C(=O)N([C@H](C)CO)C[C@@H](C)[C@H](CN(C)S(=O)(=O)c2ccc(F)cc2)O3)cc1` gave miR122 inh 6[16.7 µM], S100A4 inh HTS 10, rRNA inh HTS -3 and HIV Env fusion 60*[16.7 µM].
`CO[C@H]1CN(C)C(=O)c2ccc(NC(C)=O)cc2OC[C@@H](C)N(C(=O)C2CC2)C[C@@H]1C` gave S100A4 inh HTS 4, FN deposition inh 12 and rRNA inh HTS 4.
Screening Clc1ccc(-c2nc(NCCCN3CCOCC3)c3ccccc3n2)cc1 returned miR122 inh -6, S100A4 inh HTS -7, FN deposition inh 18, rRNA inh HTS -17*, HIV Env fusion 27 and Vif imaging -4.
Screening CC(C)COP(=O)(c1ccc(N(C)C)cc1)C(O)c1ccc(Br)cc1 (stereo unspecified) returned S100A4 inh HTS -1, FN deposition inh -5, rRNA inh HTS 3, HIV Env fusion 56* and Vif imaging -9.
Brc1ccc2ncnc(NCc3ccco3)c2c1 was read as miR122 inh 8, FN deposition inh 15, HIV Env fusion 67* and Vif imaging -13.
O=C(C[C@@H]1C[C@H]2c3cc(NC(=O)Nc4ccc(F)cc4)ccc3O[C@H]2[C@@H](CO)O1)NCC1CC1 was read as miR122 inh 3[16.7 µM], FN deposition inh 0 and rRNA inh HTS 3.
Screening CCCCC(O)(CCCC)C(=O)NN(C(=O)OC)c1ccccc1 returned miR122 inh 144*, S100A4 inh HTS 9, FN deposition inh -2, rRNA inh HTS 11 and Vif imaging 10.
COC(=O)c1ccccc1NC(=O)c1ccccc1N(C)S(=O)(=O)c1ccccc1 was read as miR122 inh -4, S100A4 inh HTS 0, FN deposition inh -1, rRNA inh HTS 3, HIV Env fusion 13 and Vif imaging 11.
For C/C=C1\COC(C(=O)NCc2cccc(OC)c2OC)(C(F)(F)F)C=C1C=C1CCCCC1 (stereo unspecified) the results were miR122 inh 14, S100A4 inh HTS -1, FN deposition inh -17, rRNA inh HTS 0, HIV Env fusion 71* and Vif imaging 3.
For COc1cc(C)c(C(C)C)cc1S(=O)(=O)NC1CC(C)(C)NC(C)(C)C1 the results were miR122 inh 128*, S100A4 inh HTS -6, FN deposition inh 0, rRNA inh HTS 12, HIV Env fusion 31 and Vif imaging 17.

Source: PubChem BioAssay
